Measurements published in ChEMBL document CHEMBL4325833, “Discovery of a Potent, Selective, and Brain-Penetrant Small Molecule that Activates the Orphan Receptor GPR88 and Reduces Alcohol Intake” (J Med Chem, 2018).
Activity calls are given as the source filed them. No cut-off for these calls is given here.

Experiments:
[1] = target: G protein-coupled receptor 88 (Homo sapiens, UniProt Q9GZN0)
[2] = species on record: Mus musculus; experiment: Increase in [35S]-GTPgammaS binding in GPR88 knocked out mouse striatal membranes at 100 uM after 1 hr by liquid scintillation counting; format: functional, cell membranes; settings: Striatal membrane
How it was run: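 Striata from GPR88 KO mice. Membranes made by sucrose homogenization and differential centrifugation (2500g, then 23000g). 2 µg protein per well incubated 1 h at 25 °C with 0.1 nM [35S]-GTPγS and GDP. Nonspecific binding taken with 10 µM GTPγS. Read by liquid scintillation counting, expressed as % above basal. Two independent experiments in triplicate.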

[3] = tested on: VMAT; experiment: Displacement of [3H]-dihydrotetrabenazine from VMAT in human platelet cell membranes at 10 uM after 60 mins by scintillation counting relative to control; settings: probe [3H]-dihydrotetrabenazine
How it was run: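 Radioligand binding screen run by Eurofins PanLabs under their standard protocols, single concentration 10 μM. Percent inhibition of radioligand binding is the average of two determinations.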

[4] = Displacement of [3H]-dihydrotetrabenazine from VMAT in human platelet cell membranes after 60 mins by scintillation counting
How it was run: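 VMAT affinity follow-up run by Eurofins PanLabs under their standard protocols. Full concentration–displacement curves were run in duplicate. IC50 came from nonlinear regression and was converted to Ki by Cheng–Prusoff, using the radioligand concentration and historical Kd of the ligand.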

[5] = tested on: Rattus norvegicus; experiment: Decrease in alcohol self administration in Long-Evans rat assessed as reduction in alcohol lever responses at 5 to 20 mg/kg, ip administered 30 mins prior to a self-administration session; format: functional, organism-based
[6] = target: KOR (kappa-type opioid receptor) (Homo sapiens, UniProt P41145); experiment: Binding affinity to human full length KOR assessed as reduction in radioligand binding at 10 uM after 60 mins by scintillation counting relative to control
How it was run: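 Outsourced radioligand binding screen, one of 38 GPCR, ion channel and transporter targets, run to the provider's standard protocols. Test concentration was a single 10 µM. Percent inhibition of radioligand binding is the average of two determinations.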

[7] = species on record: Mus musculus; experiment: Increase in [35S]-GTPgammaS binding in GPR88 knocked out mouse striatal membranes at 10 uM after 1 hr by liquid scintillation counting; format: functional, cell membranes; settings: Striatal membrane
[8] = target: G protein-coupled receptor 88 (Mus musculus, UniProt Q9EPB7); experiment: Agonist activity at GPR88 in wild type mouse striatal membranes assessed as increase in [35S]-GTPgammaS binding after 1 hr by liquid scintillation counting; format: functional, cell membranes, Striatum, Membrane
Chain of G protein-coupled receptor 88 (Mus musculus, UniProt Q9EPB7) (Q9EPB7 whole entry): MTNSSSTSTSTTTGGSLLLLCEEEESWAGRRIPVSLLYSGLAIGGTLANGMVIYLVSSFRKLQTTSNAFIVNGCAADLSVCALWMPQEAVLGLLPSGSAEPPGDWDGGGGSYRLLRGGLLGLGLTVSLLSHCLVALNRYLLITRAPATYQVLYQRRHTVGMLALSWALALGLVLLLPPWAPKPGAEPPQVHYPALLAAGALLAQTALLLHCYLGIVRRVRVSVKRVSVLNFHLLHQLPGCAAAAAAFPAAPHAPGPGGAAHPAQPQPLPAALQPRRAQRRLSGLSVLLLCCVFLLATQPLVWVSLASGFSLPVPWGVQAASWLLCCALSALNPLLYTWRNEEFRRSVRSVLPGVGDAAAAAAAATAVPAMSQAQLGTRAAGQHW

Chain of G protein-coupled receptor 88 (Homo sapiens, UniProt Q9GZN0) (Q9GZN0 whole entry): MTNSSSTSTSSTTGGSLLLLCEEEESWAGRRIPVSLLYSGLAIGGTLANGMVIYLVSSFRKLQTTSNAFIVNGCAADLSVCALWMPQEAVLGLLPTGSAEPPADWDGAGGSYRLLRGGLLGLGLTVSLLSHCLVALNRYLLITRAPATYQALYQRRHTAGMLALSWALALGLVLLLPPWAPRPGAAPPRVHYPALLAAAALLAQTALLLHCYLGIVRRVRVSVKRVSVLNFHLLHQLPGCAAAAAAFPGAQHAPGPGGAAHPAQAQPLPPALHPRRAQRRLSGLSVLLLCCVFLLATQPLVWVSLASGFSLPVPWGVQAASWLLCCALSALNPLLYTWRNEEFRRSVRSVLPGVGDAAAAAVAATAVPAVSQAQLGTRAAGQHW
Chain of KOR (kappa-type opioid receptor) (P41145 whole entry): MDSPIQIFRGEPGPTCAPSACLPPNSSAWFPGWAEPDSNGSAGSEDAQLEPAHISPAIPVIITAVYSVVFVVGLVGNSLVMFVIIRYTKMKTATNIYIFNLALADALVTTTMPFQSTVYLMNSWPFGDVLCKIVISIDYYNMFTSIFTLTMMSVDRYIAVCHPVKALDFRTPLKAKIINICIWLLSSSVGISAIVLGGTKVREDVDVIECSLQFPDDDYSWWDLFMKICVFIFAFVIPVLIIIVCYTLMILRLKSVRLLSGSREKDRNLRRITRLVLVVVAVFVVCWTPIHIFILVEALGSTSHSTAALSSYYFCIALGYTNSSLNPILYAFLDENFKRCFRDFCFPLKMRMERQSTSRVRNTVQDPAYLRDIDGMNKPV

Row | Compound | EC50 [1] | also measured
1 | CCCc1ccc(-c2ccc(N(C[C@@H](N)CC(C)C)C(=O)[C@@H]3C[C@H]3c3ccccn3)cc2)cc1 | 126 nM | –
2 | CCCc1ccc(-c2ccc(N(C[C@@H](N)[C@@H](C)OC)C(=O)[C@@H]3C[C@H]3c3ccccn3)cc2)cc1 (relative stereo) | 63 nM | –
3 | CCCc1ccc(-c2ccc(N(CCN)C(=O)[C@@H]3C[C@H]3c3ccccn3)cc2)cc1 | 501 nM | –
4 | COCc1ccc(-c2ccc(N(C[C@@H](N)[C@@H](C)OC)C(=O)[C@@H]3C[C@H]3c3ccccn3)cc2)cc1 | – | Activity [2]: inactive; inhibition at 1 h, 10 µM [3]: 54%; Ki [4]: 4230 nM; Activity [5]: Dose-dependent effect; inhibition at 1 h, 10 µM [6]: 64%
5 | CCCc1ccc(-c2ccc(N(C[C@@H](N)C(C)C)C(=O)[C@@H]3C[C@H]3c3ccccn3)cc2)cc1 | 158 nM | –
6 | CCCc1ccc(-c2ccc(N(C[C@H](C)N)C(=O)[C@@H]3C[C@H]3c3ccccn3)cc2)cc1 | 398 nM | –
7 | CCCc1ccc(-c2ccc(N(C[C@@H](N)c3ccccc3)C(=O)[C@@H]3C[C@H]3c3ccccn3)cc2)cc1 (relative stereo) | 1260 nM | –
8 | COc1ccc(-c2ccc(N(C[C@@H](N)[C@@H](C)OC)C(=O)[C@@H]3C[C@H]3c3ccccn3)cc2)cc1 (relative stereo) | 126 nM | –
9 | CCCc1ccc(-c2ccc(N(C[C@@H](N)[C@@H](C)CC)C(=O)[C@@H]3C[C@H]3c3ccccn3)cc2)cc1 | – | Activity [7]: Active; EC50 [8]: 1140 nM
10 | CCCc1ccc(-c2ccc(N(C[C@@H](N)Cc3ccccc3)C(=O)[C@@H]3C[C@H]3c3ccccn3)cc2)cc1 | 501 nM | –
11 | CCCc1ccc(-c2ccc(N(CC(C)(C)N)C(=O)[C@@H]3C[C@H]3c3ccccn3)cc2)cc1 (relative stereo) | 316 nM | –
